This is an account of results in ChEMBL document CHEMBL1145854, “Characteristics of selenazolidine prodrugs of selenocysteine: toxicity and glutathione peroxidase induction in V79 cells” (J Med Chem, 2003).

Holding throughout (conditions): Cricetulus griseus
Experiment [1] concerns V79. Description: Glutathione peroxidase activity in V79 cells at 100 uM expressed as fold induction of GPx activity to control value. Format: cell-based. The gist of the method:
(§1)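 V79 cells (5.0×10^5 per flask) adhered overnight, then exposed 48 h to compound in complete medium (pH 7–7.5), followed by 24 h in fresh medium. Cells were sonicated in Tris-HCl (50 mM, pH 7.5, EDTA, 2-mercaptoethanol) and centrifuged. Supernatant GPx was read as NADPH loss at 340 nm over 3 min with tert-butyl hydroperoxide, normalised to Bradford protein (N = 9), and given as fold over untreated control.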

For experiment [2], the system named is V79. Description: Cytotoxicity activity against V79 cells. Format: functional, cell-based. Put shortly:
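V79 cells kept in D-MEM with 10% Fetal Clone I serum at 37 °C, 5% CO2, then seeded in 96-well plates and allowed to adhere overnight. Exposed 2 days to compound (0–3000 µM, pH 7–7.5, in complete medium). Viability read by MTS (2 h, 490 nm), expressed as percent of untreated control. IC50 taken by regression of viability vs concentration.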

The test system of experiment [3] is V79. Kind of experiment: Glutathione peroxidase activity in V79 cells at 20 uM expressed as fold induction of GPx activity to control value. Format: cell-based. The gist of the method: as §1

Bounds are passed on as bounds.

On to `O=C1N[C@H](C(=O)O)C[Se]1`, for which the Fold induction in experiment [1] is 4.6. For the same compound, half-maximal inhibition in experiment [2] (IC50) was put at 451 µM.
The corresponding values for `O=C(O)[C@@H]1C[Se]CN1` are 5.9 and 317 µM.
`O=[Se](=O)(O)O` [SODIUM SELENATE] had a Fold induction in experiment [1] of 1.9. In experiment [2], it took 292 µM to reach half-maximal inhibition (IC50).
In experiment [1], `O=C1N[C@@H](C(=O)O)C[Se]1` gave a Fold induction of 1.4. This compound also returned an IC50 in experiment [2] above 3000 µM.
The compound `CC1N[C@@H](C(=O)O)C[Se]1` (some centres undefined) gave a Fold induction in experiment [1] of 1.3. Further, the IC50 in experiment [2] turned out to be 160 µM.
On to `N#C[Se]Cc1ccc(C[Se]C#N)cc1`, for which the Fold induction in experiment [3] came to 1.5. 12 µM corresponded to half-maximal inhibition in experiment [2] (IC50).
`C[Se]CC[C@H](N)C(=O)O` [SELENOMETHIONINE] returned a Fold induction in experiment [1] of 1.8. Besides, 267 µM corresponded to half-maximal inhibition in experiment [2] (IC50).
Turning to `O=[Se](O)O` [SODIUM SELENITE], in experiment [2], half-maximal inhibition (IC50) was put at 17 µM.
In turn, `C[Se]C[C@H](N)C(=O)O` [METHYLSELENOCYSTEINE] registered a Fold induction in experiment [1] of 1.5. The midpoint of inhibition in experiment [2], the IC50, lay at 472 µM.
`CC1N[C@H](C(=O)O)C[Se]1` (some centres undefined) yielded a Fold induction in experiment [1] of 2.1. In experiment [2], this compound had an IC50 of 79 µM.
